Several values for one entry are separate records, joined by “and”; a condition that tells them apart may be missing. Identical values can stand only once.
Columns and labels:
[1] = target: T1, Progesterone receptor (Homo sapiens) (UniProt P06401); experiment: Nonspecific binding affinity against progesterone receptor was estimated relative to compound R5020
T1 sequence (whole entry): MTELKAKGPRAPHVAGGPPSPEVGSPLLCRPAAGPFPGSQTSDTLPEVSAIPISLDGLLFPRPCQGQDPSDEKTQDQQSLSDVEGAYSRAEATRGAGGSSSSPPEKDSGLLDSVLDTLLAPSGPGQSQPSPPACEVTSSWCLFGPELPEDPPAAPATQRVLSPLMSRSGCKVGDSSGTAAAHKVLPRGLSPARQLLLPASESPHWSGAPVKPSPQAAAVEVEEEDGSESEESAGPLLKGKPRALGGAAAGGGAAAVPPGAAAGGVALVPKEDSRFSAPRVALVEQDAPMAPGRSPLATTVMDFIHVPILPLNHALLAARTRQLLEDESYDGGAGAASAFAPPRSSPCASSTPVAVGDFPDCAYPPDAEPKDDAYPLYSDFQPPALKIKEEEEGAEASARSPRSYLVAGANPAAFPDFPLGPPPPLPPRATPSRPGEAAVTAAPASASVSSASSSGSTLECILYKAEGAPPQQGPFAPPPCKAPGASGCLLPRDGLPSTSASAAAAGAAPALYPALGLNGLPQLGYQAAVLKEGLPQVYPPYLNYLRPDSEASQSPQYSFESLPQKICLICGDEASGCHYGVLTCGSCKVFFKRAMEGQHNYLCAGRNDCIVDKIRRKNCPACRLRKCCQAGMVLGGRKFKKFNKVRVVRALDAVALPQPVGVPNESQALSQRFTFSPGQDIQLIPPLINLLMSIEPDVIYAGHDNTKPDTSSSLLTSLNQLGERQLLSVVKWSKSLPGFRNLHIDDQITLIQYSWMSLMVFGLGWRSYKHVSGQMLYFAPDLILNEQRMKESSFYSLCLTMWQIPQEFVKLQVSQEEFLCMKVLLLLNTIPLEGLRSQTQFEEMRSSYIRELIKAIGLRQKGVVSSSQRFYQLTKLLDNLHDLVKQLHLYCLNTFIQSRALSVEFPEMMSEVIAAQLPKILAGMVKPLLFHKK

[2] = Partition coefficient (logP); assay type: physicochemical; conditions: octanol/water
Summary of the method: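 log P(o/w) (octanol/water) estimated by a reversed-phase HPLC method.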

Rattus norvegicus [3] = species on record: Rattus norvegicus; experiment: Tissue biodistribution into estrogen-primed immature female rat uterus at 1 hr time interval; assay type: ADME, organism-based; conditions: in vivo
Summary of the method: (§1)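 Immature female Sprague-Dawley rats (25 days old, ≈50 g, five per time point) primed with estradiol, 5 μg sc daily for 2 days in 50% ethanol/sunflower seed oil, used 24 h after the last injection. The 18F-labeled ligand was given iv by tail vein in 10% ethanol/saline. Decapitated at 1 or 3 h; blood and organs weighed and gamma-counted. Reported as %ID/g ± SD, n = 5.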

Rattus norvegicus [4] = species on record: Rattus norvegicus; experiment: Tissue biodistribution into estrogen-primed immature female rat muscle at 1 hr time interval; assay type: ADME, organism-based; conditions: in vivo; summary of the method: as §1
Rattus norvegicus [5] = species on record: Rattus norvegicus; experiment: Tissue biodistribution into estrogen-primed immature female rat kidney at 1 hr time interval; assay type: ADME, organism-based; conditions: in vivo; summary of the method: as §1
Rattus norvegicus [6] = species on record: Rattus norvegicus; experiment: Tissue biodistribution into estrogen-primed immature female rat brain at 1 hr time interval; assay type: ADME, organism-based; conditions: in vivo; summary of the method: as §1
Rattus norvegicus [7] = species on record: Rattus norvegicus; experiment: Tissue biodistribution into estrogen-primed immature female rat lung at 1 hr time interval; assay type: ADME, organism-based; conditions: in vivo; summary of the method: as §1
Rattus norvegicus [8] = species on record: Rattus norvegicus; experiment: Tissue biodistribution into estrogen-primed immature female rat fat at 1 hr time interval; assay type: ADME, organism-based, Adipose tissue; conditions: in vivo; summary of the method: as §1
Rattus norvegicus [9] = species on record: Rattus norvegicus; experiment: Tissue biodistribution into estrogen-primed immature female rat blood at 1 hr time interval; assay type: ADME, organism-based; conditions: in vivo; summary of the method: as §1
[10] = target: T1, Progesterone receptor (Homo sapiens); experiment: Binding selectivity index as the ratio of RBA value to that of NSB value.
Summary of the method: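 BSI calculated as the ratio of RBA to NSB.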

Rattus norvegicus [11] = species on record: Rattus norvegicus; experiment: Tissue biodistribution into estrogen-primed immature female rat uterus/muscle at 1 hr time interval; assay type: ADME, organism-based; conditions: in vivo
[12] = target: T1, Progesterone receptor (Homo sapiens); experiment: Relative binding affinity against progesterone receptor at 0 degree Celsius determined in a competitive radiometric binding assay (R5020=100%).
Summary of the method: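 Competitive radiometric binding at 0 °C against tritium-labeled R5020 as the standard (RBA = 100). Values are the average of two experiments.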

Rattus norvegicus [13] = species on record: Rattus norvegicus; experiment: Tissue biodistribution into estrogen-primed immature female rat bone at 1 hr time interval; assay type: ADME, organism-based, Bone element; conditions: in vivo; summary of the method: as §1
Rattus norvegicus [14] = species on record: Rattus norvegicus; experiment: Tissue biodistribution into estrogen-primed immature female rat liver at 1 hr time interval; assay type: ADME, organism-based; conditions: in vivo; summary of the method: as §1
Rattus norvegicus [15] = species on record: Rattus norvegicus; experiment: Tissue biodistribution into estrogen-primed immature female rat uterus/blood at 1 hr time interval; assay type: ADME, organism-based; conditions: in vivo; summary of the method: as §1
Rattus norvegicus [16] = species on record: Rattus norvegicus; experiment: Tissue biodistribution into estrogen-primed immature female rat ovaries at 1 hr time interval; assay type: ADME, organism-based, Female gonad; conditions: in vivo; summary of the method: as §1

Compound	NSB [1]	logP [2]	logP ([2]; read-out: logP)	Injected dose/g (Rattus norvegicus [3]) [%]	Injected dose/g (Rattus norvegicus [4]) [%]	Injected dose/g (Rattus norvegicus [5]) [%]	Injected dose/g (Rattus norvegicus [6]) [%]	Injected dose/g (Rattus norvegicus [7]) [%]	Injected dose/g (Rattus norvegicus [8]) [%]	Injected dose/g (Rattus norvegicus [9]) [%]	BSI [10]	Uterus to muscle uptake ratio (Rattus norvegicus [11]) [%]	RBA [12]	Injected dose/g (Rattus norvegicus [13]) [%]	Injected dose/g (Rattus norvegicus [14]) [%]	Uterus to blood concentration ratio (Rattus norvegicus [15]) [%]	Injected dose/g (Rattus norvegicus [16]) [%]
C[C@]12CCC3C(CCC4=CC(=O)CC[C@@H]43)C1C[C@H]1OC(c3ccco3)O[C@]12C(=O)CO (some centres undefined)	0.96 and 0.76	3.78	4.01	–	–	–	–	–	–	–	–	–	–	–	–	–	–
CC(=O)[C@@]12O[C@](C)(c3ccc(F)cc3)O[C@@H]1CC1C3CCC4=CC(=O)CC[C@]4(C)C3CC[C@@]12C (some centres undefined)	5.52	–	–	3.08	0.82	2.18	0.56	1.3	5.76	0.47	10	3.85	53	1.76	3.41	6.59	3.93
CC(=O)[C@H]1CC[C@H]2[C@@H]3CCC4=CC(=O)CC[C@]4(C)[C@H]3CC[C@]12C	0.83	–	–	–	–	–	–	–	–	–	16	–	13	–	–	–	–
C[C@@]1(c2ccc(F)cc2)O[C@@H]2CC3C4CCC5=CC(=O)CC[C@@H]5C4CC[C@]3(C)[C@]2(C(=O)CO)O1 (some centres undefined)	2.45	–	–	3.65	0.44	1.42	0.34	0.6	3.53	0.26	98	8.2	240	0.62	4.25	14	2.8
CCC(=O)[C@@]1(C)CC[C@H]2[C@@H]3CCC4=CC(=O)CCC4=C3CC[C@@]21C	1	–	–	–	–	–	–	–	–	–	100	–	100	–	–	–	–
CC[C@@H]1C[C@H]2[C@@H]3CCC4=CC(=O)CC[C@@H]4[C@H]3CC[C@]2(C)[C@H]1C(=O)CF	1.87	–	–	6.43	0.42	1.05	0.63	0.47	3.56	0.25	374	15.98	700	3.18	3.34	26.26	2.86

— ChEMBL document CHEMBL1128440 (J Med Chem, 1995)
